In ChEMBL document CHEMBL4321840, “Start Selective and Rigidify: The Discovery Path toward a Next Generation of EGFR Tyrosine Kinase Inhibitors” (J Med Chem, 2019):
≈ marks a conversion by molar mass, not a printed value.

Experiments:
[1] = Protein binding in mouse plasma assessed as free fraction after 3 hrs by HPLC-MS/MS-based equilibrium dialysis method; type: ADME, cell-free
In short: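 Equilibrium dialysis of compound-spiked plasma against Soerensen buffer (pH 7.4) for 3 hours at 37°C. Compound levels in the plasma and buffer sides quantified by HPLC/MS-MS to give the bound and free fractions.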

[2] = Inhibition of EGFR del19/T790M/C797S triple mutant in mouse BAF3 cells assessed as reduction in cell proliferation incubated for 72 hrs by Celltiter-Glo luminescent cell viability assay; type: cell-based; conditions: BaF3, 72 h
In short: (§1)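 Murine Ba/F3 cells retrovirally transduced with GFP plus EGFR wt, del19 or del19/T790M/C797S, then puromycin-selected. Mutant lines were made IL-3-independent; wt line grown on EGF without IL-3. EGFR-independent control cells carried GFP-only vector and were kept in IL-3. Seeded at 5x10³/100 µl, treated 72 h at 37 °C, viability read by CellTiter-Glo luminescence. Technical and biological triplicates. Geometric mean of ≥3 independent runs. Selectivity ratio = wt IC50 / del19/T790M/C797S IC50.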

[3] = Aqueous solubility of compound in McIlvaine buffer at 1 mg/ml at pH 6.8 by HPLC-DAD/UV analysis; type: physicochemical
In short: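 Solid compound dispensed at 1 mg/mL into aqueous McIlvaine buffer (pH 6.8). Reference sample dissolved in acetonitrile/water (1:1). Dissolved concentration quantified by HPLC-DAD/UV.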

[4] = system: BaF3; assay: Cytotoxicity against mouse BAF3 cells incubated for 72 hrs by Celltiter-Glo luminescent cell viability assay; type: cell-based; conditions: BaF3, 72 h
In short: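 Mutant lines were made IL-3-independent; wt line grown on EGF without IL-3. EGFR-independent control cells carried GFP-only vector and were kept in IL-3. Seeded at 5x10³/100 µl, treated 72 h at 37 °C, viability read by CellTiter-Glo luminescence. Technical and biological triplicates. Geometric mean of ≥3 independent runs.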

[5] = Apparent permeability of compound at pH 7.4 by LC-MS based PAMPA method; type: ADME
In short: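 PAMPA at pH 7.4. A microfilter disc coated with immobilized artificial phospholipid membrane layers separates donor and acceptor chambers. Compound concentrations in both chambers are followed over time by LC/MS and compared with the donor concentration before incubation.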

[6] = system: PC-9; assay: Antiproliferative activity against human PC9 cells harboring EGFR del19/T790M/C797S triple mutant incubated for 96 hrs by Celltiter-Glo luminescent cell viability assay; type: functional, cell-based; conditions: PC-9, 96 h
In short: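 Cells plated in 96-well plates (A431 5000/well in DMEM + 10% FBS + sodium pyruvate; PC-9 del19/T790M/C797S 2000/well in RPMI + 10% FBS). Compound added 24 h after plating, then 96 h at 37°C, 5% CO2. Viability read by CellTiter-Glo luminescence, normalised to DMSO-treated cells, IC50 fitted. Technical and biological triplicates.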

[7] = Selectivity index, ratio of IC50 for antiproliferative activity against mouse BAF3 cells harboring wild type EGFR to IC50 for antiproliferative activity against mouse BAF3(transformed) cells harboring EGFR del19/T790M/C797S triple mutant incubated for 72 hrs by Celltiter-Glo luminescent cell viability assay; type: functional; in short: as §1
[8] = target: T1, Epidermal growth factor receptor (Homo sapiens, UniProt P00533, C797S/EX19DEL/T790M); assay: Inhibition of phosphorylated EGFR del19/T790M/C797S triple mutant (unknown origin) expressed in mouse BaF3 cells incubated for 4 hrs by Alphascreen assay; type: cell-based
[9] = system: A-431; assay: Antiproliferative activity against human A431 cells harboring EGFR wild type incubated for 96 hrs by Celltiter-Glo luminescent cell viability assay; type: functional, cell-based; conditions: A-431, 96 h
[10] = Volume of distribution in NMRI mouse at 10 mg/kg, po or 1 mg/kg, iv; type: ADME, organism-based; conditions: in vivo
In short: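 NMRI mice (n=3 per group) dosed orally at 10 mg/kg or intravenously at 1 mg/kg. Five plasma samples per mouse at set time points. Plasma protein precipitated with acetonitrile, compound quantified by LC-MS/MS against a calibration curve.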

[11] = Inhibition of EGFR del19 mutant in mouse BAF3 cells incubated for 72 hrs by Celltiter-Glo luminescent cell viability assay; type: cell-based; conditions: BaF3, 72 h; in short: as §1
[12] = system: PC-9; assay: Antitumor activity against human PC9 cells harboring del19/T790M/C797S triple mutant xenografted in BomTac:NMRI-Foxn1nu mouse assessed as tumor growth inhibition at 10 mg/kg, po qd administered for 19 days relative to control; type: functional; conditions: PC-9, po, 456 h, read-out: TGI
In short: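 Female BomTac:NMRI-Foxn1nu mice, 6-8 weeks old, implanted s.c. with 5×10⁶ PC-9 del19/T790M/C797S cells. Randomized by tumor size on day 7 (N=8 per treated group, N=10 vehicle). […] Tumor size and body weight measured three times weekly. Tumor volumes compared by one-sided decreasing Mann–Whitney test.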

[13] = target: Epidermal growth factor receptor (Homo sapiens, UniProt P00533); assay: Inhibition of human recombinant GST-tagged wild type EGFR expressed in baculovirus expression system assessed as decrease in phosphorylation of ULight-poly-GT using ULight-poly-GT as substrate incubated for 90 mins in presence of ATP by TR-FRET LANCE assay
[14] = target: T1, Epidermal growth factor receptor; assay: Inhibition of GST-fusion tagged EGFR del19/T790M/C797S triple mutant (unknown origin) (696 to 1022 residues) expressed in insect cells assessed as decrease in phosphorylation of ULight-poly-GT using poly-GT as substrate in presence of ATP
[15] = Hepatic clearance in mouse cryopreserved hepatocytes at 1 uM measured after 240 mins by LC-MS/MS analysis relative to hepatic blood flow; type: ADME, cell-based, Hepatocyte; conditions: read-out: CLH
In short: (§2)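 Compound (1 µM) incubated with cryopreserved hepatocytes. Depletion followed over 240 min by LC/MS/MS quantitation. In vivo hepatic clearance predicted with the well-stirred model and expressed as percent of hepatic blood flow (%QH).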

[16] = Hepatic clearance in human cryopreserved hepatocytes at 1 uM measured after 240 mins by LC-MS/MS analysis relative to hepatic blood flow; type: ADME, cell-based, Hepatocyte; conditions: read-out: CLH; in short: as §2
[17] = Protein binding in human plasma assessed as free fraction after 3 hrs by HPLC-MS/MS-based equilibrium dialysis method; type: ADME, cell-free
In short: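 Equilibrium dialysis: human plasma spiked with compound and dialyzed against Soerensen buffer (pH 7.4) for 3 h at 37 °C. Compound in plasma and buffer quantified by HPLC/MS-MS to calculate binding and free fraction.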

[18] = organism: Homo sapiens; assay: Selectivity ratio of IC50 for inhibition of human recombinant GST-tagged wild type EGFR expressed in baculovirus expression system to IC50 for inhibition of GST-fusion tagged EGFR del19/T790M/C797S triple mutant (unknown origin) (696 to 1022 residues) expressed in insect cells
In short: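 TR-FRET kinase assays on ULight-poly-GT substrate (200 nM) with ATP 100 µM, final enzyme 1.5 nM (wt) or 15 nM (del746-750/T790M/C797S). Buffer was HEPES pH 7.3, MgCl2, EGTA, Tween 20, DTT. Reaction ran 90 min at room temperature and was stopped with EDTA plus Eu-anti-pTyr antibody, read after 60 min. Top concentration 100 µM with eleven fivefold dilutions in duplicate. IC50 from a 4-parameter logistic fit; ratio is wt IC50 over mutant IC50.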

[19] = target: Epidermal growth factor receptor (Homo sapiens, UniProt P00533, C797S/L858R/T790M); assay: Inhibition of GST-fusion tagged EGFR L858R/T790M/C797S triple mutant (unknown origin) (696 to 1022 residues) expressed in insect cells assessed as decrease in phosphorylation of ULight-poly-GT using poly-GT as substrate in presence of ATP
Sequence of Epidermal growth factor receptor (Homo sapiens, UniProt P00533, C797S/L858R/T790M) (P00533 25-1210 T790M/C797S/L858R limits assumed): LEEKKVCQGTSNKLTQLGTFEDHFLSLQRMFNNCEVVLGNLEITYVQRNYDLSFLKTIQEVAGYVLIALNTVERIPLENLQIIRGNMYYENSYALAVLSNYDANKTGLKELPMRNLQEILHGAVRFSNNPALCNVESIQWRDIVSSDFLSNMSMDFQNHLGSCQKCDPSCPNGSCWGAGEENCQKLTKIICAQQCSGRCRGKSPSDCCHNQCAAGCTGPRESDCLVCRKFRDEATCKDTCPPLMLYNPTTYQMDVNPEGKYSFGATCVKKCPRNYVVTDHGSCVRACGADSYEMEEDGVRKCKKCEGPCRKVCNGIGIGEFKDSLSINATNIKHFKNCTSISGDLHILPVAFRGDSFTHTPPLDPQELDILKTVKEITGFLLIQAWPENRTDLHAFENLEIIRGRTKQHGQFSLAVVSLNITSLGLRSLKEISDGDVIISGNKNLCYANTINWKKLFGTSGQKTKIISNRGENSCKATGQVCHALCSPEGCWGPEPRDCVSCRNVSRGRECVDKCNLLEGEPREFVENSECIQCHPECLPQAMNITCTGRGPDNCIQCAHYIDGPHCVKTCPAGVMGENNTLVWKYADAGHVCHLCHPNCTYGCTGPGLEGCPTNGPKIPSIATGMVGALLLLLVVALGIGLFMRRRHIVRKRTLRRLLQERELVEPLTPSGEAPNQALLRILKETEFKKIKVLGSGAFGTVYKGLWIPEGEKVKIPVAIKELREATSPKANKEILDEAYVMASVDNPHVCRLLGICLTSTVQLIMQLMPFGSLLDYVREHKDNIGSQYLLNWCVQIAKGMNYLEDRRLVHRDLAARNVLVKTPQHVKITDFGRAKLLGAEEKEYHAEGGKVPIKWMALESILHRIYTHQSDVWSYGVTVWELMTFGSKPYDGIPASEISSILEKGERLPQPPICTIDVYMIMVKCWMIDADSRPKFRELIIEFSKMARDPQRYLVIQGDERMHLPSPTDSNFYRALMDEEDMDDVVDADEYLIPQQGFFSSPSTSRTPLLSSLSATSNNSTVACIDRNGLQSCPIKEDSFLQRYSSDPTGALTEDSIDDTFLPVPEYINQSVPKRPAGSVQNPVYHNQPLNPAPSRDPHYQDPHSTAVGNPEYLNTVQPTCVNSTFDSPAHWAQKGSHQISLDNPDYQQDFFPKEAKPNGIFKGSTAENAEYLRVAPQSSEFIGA

T1 sequence (P00533 whole entry, looked up, stated change not applied): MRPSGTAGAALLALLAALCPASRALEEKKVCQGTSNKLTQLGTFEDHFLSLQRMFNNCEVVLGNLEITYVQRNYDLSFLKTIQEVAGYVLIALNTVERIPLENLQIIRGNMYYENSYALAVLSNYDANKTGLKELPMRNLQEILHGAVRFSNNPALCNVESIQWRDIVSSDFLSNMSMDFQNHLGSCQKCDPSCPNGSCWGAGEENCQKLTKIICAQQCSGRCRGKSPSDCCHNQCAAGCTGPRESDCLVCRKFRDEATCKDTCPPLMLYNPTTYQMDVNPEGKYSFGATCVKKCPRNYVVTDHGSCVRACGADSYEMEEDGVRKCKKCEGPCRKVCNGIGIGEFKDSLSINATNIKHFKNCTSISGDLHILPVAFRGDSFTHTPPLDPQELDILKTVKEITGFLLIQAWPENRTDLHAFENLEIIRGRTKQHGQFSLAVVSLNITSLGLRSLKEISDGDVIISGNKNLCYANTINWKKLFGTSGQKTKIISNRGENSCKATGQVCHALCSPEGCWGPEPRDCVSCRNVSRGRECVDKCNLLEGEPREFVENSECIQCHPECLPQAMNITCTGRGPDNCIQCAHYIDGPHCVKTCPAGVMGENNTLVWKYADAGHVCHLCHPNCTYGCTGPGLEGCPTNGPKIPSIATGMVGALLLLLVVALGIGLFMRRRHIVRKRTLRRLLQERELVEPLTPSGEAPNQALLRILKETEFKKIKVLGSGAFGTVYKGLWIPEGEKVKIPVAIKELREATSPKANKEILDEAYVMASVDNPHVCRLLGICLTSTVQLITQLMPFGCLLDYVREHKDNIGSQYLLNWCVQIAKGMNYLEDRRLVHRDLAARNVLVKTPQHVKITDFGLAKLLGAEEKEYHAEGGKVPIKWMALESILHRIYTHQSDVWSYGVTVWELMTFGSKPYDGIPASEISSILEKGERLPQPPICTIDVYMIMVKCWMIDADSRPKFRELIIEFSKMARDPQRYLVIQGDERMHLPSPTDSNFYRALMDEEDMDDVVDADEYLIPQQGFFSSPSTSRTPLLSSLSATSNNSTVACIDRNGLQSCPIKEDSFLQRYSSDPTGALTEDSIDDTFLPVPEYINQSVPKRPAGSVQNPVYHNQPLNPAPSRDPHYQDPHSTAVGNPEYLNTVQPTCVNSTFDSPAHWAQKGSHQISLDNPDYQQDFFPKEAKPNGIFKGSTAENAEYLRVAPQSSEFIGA
Sequence of Epidermal growth factor receptor (Homo sapiens, UniProt P00533) (P00533 whole entry, the tested form may be a part): as the sequence (P00533 whole entry, looked up, stated change not applied) above

| IC50 [8] [nM] | IC50 [13] [nM] | IC50 [14] [nM] | SMILES | IC50 [2] [nM] | IC50 [4] [nM] | Ratio IC50 [7] | other results |
| --- | --- | --- | --- | --- | --- | --- | --- |
|  |  |  | C=CC(=O)Nc1cc(Nc2nccc(-c3cn(C)c4ccccc34)n2)c(OC)cc1N(C)CCN(C)C [OSIMERTINIB] | 780 | 1100 |  | fraction unbound at 3 h [1]: < 0.1; solubility [3]: 86 µg/mL (≈ 172 µM); Papp [5]: 2.7 ×10⁻⁶ cm/s; IC50 [6]: > 1000 nM |
| 1 |  |  | Cc1cc2cc(n1)-c1cnn(C)c1OCCCCCN1/C(=N/C2=O)Nc2ccccc21 | 5 | 1700 | 460 |  |
|  |  |  | Cc1cc2cc(n1)-c1cnn(C)c1OCCC[C@@H](C)CN1/C(=N/C2=O)Nc2ccc(CN3CCN(C)CC3)cc21 | 0.2 | 1100 |  | IC50 [9]: 200 nM; solubility [3]: 95 µg/mL (≈ 175 µM); Papp [5]: 5.3 ×10⁻⁶ cm/s; Vd [10]: 4.2 L/kg; IC50 [11]: 1 nM; IC50 [6]: 1.3 nM; inhibition in vivo at 10 mg/kg [12]: 121% |
| 22 | > 100000 | 35 | CC(C)(O)Cn1/c(=N/C(=O)c2ccnc(-c3ccccc3)c2)[nH]c2ccccc21 | 150 | > 25000 |  |  |
| 1 |  | ≤ 3 | COc1ccncc1-c1cc(C(=O)/N=c2\[nH]c3ccccc3n2CC(C)(C)O)ccn1 | 51 | 990 |  |  |
| 0.8 |  |  | Cc1cc2cc(n1)-c1cnn(C)c1OCCC[C@@H](C)CN1/C(=N/C2=O)Nc2ccccc21 | 1 | 1000 | >1000 | hepatic extraction ratio at 4 h, 1 µM [15]: 0.47; fraction unbound at 3 h [1]: < 0.3; solubility [3]: < 0.1 µg/mL; hepatic extraction ratio at 4 h, 1 µM [16]: 0.12; Papp [5]: 0.2 ×10⁻⁶ cm/s; fraction unbound at 3 h [17]: 0.5 |
| 1400 | > 100000 | 173 | CC(C)(O)Cn1/c(=N/C(=O)c2cccc(-c3cccnc3)c2)[nH]c2ccccc21 |  |  |  | IC50 [19]: 2700 nM |
| 1.2 |  |  | Cn1ncc2c1OCCCCCN1/C(=N/C(=O)c3cc(F)nc-2c3)Nc2ccccc21 | 6 | 330 | 45 |  |
| 43 | > 100000 | 72 | Cn1cc(-c2cc(C(=O)/N=c3\[nH]c4ccccc4n3CC(C)(C)O)ccn2)cn1 | 333 | 8900 |  | IC50 [19]: 519 nM |
|  |  |  | CC(C)(O)Cn1/c(=N/C(=O)c2ccnc(-c3cccnc3)c2)[nH]c2ccccc21 | 270 |  |  |  |
| 3 |  |  | O=C1/N=C2\Nc3ccccc3N2CCCCCOc2ccccc2-c2cc1ccn2 | 27 | 1600 | 48 |  |

| SMILES | IC50 [8] [nM] | IC50 [13] [nM] | IC50 [14] [nM] | IC50 [2] [nM] | IC50 [4] [nM] | Ratio IC50 [7] | other results |
| --- | --- | --- | --- | --- | --- | --- | --- |
| CC(C)(O)Cn1/c(=N/C(=O)c2cc(F)cc(-c3cccnc3)c2)[nH]c2ccccc21 | 790 | > 100000 | 250 |  |  |  | Ratio IC50 [18]: > 400; IC50 [19]: 2100 nM |
